Key:
NC•SL4 = assay: NC–RNA inhibition: ligand added to preformed NC•SL4 complex, ESI-FTMS; format: binding, HIV-1; conditions: 0.35–17.5 µM ligand added to preformed complex
In short: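 NC was expressed in E. coli BL21(DE3)-pLysE and purified non-denaturing, with two Zn2+ confirmed by MS. It was mixed equimolar with refolded hairpin (SL4 stem extended by three base pairs) for 15 min at room temperature, forming a 1:1 complex. Ligand (0.35–17.5 µM) was added to ~3.5 µM complex in 100 mM ammonium acetate pH 7.5, then read by negative-ion ESI-FTMS. IC50 at 0.5 fractional occupancy, from competition-isotherm fit, triplicate.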

NC•SL2 = assay: NC–RNA inhibition: ligand added to preformed NC•SL2 complex, ESI-FTMS; format: binding, HIV-1; conditions: 0.35–17.5 µM ligand added to preformed complex
NC•SL3 = assay: NC–RNA inhibition: ligand added to preformed NC•SL3 complex, ESI-FTMS; format: binding, HIV-1; conditions: for ligand effect on NC•SL3 complex: 0.35–17.5 µM ligand added to preformed complex
SL2 = assay: Multiplexed binding assay, ternary ligand mixture added to SL2, ESI-FTMS; design: species or system HIV-1; conditions: ternary mixture of vancomycin, mitoxantrone and neomycin B; negative control
In short: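 SL2 hairpin (HIV-1 NL4-3 sequence), desalted in 100 mM ammonium acetate pH 7.5, heated 95°C 3 min, ice-cooled. Equimolar mix of up to three ligands added stepwise to 0.35 µM final RNA, giving 0.35–17.5 µM total ligand. Incubated 15 min at room temperature. Analysed by 2-propanol-assisted nanospray ESI-FTMS (7 T, negative ion). Species quantified from signal intensities divided by charge state.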

SMILES | ligand effect on NC•SL4 complex (NC•SL4) | ligand effect on NC•SL2 complex (NC•SL2) | ligand effect on NC•SL3 complex (NC•SL3) | equivalents of ligand bound to NC•SL3 complex (ternary species) (NC•SL3; 5-fold addition of ligand) | binding to SL2 in multiplexed assay (SL2)
Cn1cc(NC(=O)c2cc(NC(=O)c3cc(NC=O)cn3C)cn2C)cc1C(=O)NCCC(=N)N [Distamycin A, distamycin A] | No Effect | No Effect | – | – | –
CN(C)[C@@H]1C(O)=C(C(N)=O)C(=O)[C@@]2(O)C(O)=C3C(=O)c4c(O)ccc(Cl)c4[C@@](C)(O)[C@H]3C[C@@H]12 [Chlorotetracycline, chlorotetracycline] | No Effect | No Effect | No Effect | – | –
O=C1c2c(O)ccc(O)c2C(=O)c2c(NCCNCCO)ccc(NCCNCCO)c21 [Mitoxantrone, mitoxantrone] | – | – | no detectable signs of dissociation | up to three | –
CN[C@H](CC(C)C)C(=O)N[C@H]1C(=O)N[C@@H](CC(N)=O)C(=O)N[C@H]2C(=O)N[C@H]3C(=O)N[C@H](C(=O)N[C@H](C(=O)O)c4cc(O)cc(O)c4-c4cc3ccc4O)[C@H](O)c3ccc(c(Cl)c3)Oc3cc2cc(c3O[C@@H]2O[C@H](CO)[C@@H](O)[C@H](O)[C@H]2O[C@H]2C[C@](C)(N)[C@H](O)[C@H](C)O2)Oc2ccc(cc2Cl)[C@H]1O [vancomycin] | – | – | – | – | no binding was observed

Source: article PMC1390681 (Nucleic Acids Research, 2006)
